Screening data as filed in PubChem BioAssay.
CHO-K1 Ca antag – M1 antagonist counterscreen hit in parental CHO-K1 cells | ATP-induced calcium, Fluo-8 fluorescence | inhibition, % at 3 µM | hit rate 0.6% among 360,000 | AID 602250;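 active = inhibition above a per-plate cutoff, the plate's mean sample inhibition plus 3 SD, cut at about 24% in these data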;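 also: 0% = DMSO plus EC80 ATP and 100% = DMSO alone without ATP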
OX1R antag-1 – blocks the human orexin 1 receptor; inhibition, % at 5 µM; O43613; hit rate 0.43% among 330,000; CHO/OX1R cells, Fluo-8 calcium fluorescence, orexin A;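 active = inhibition above its plate's threshold, mean inhibition of all tested compounds on the plate plus 3 SD, cut at about 37% in these data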;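 also: 0% = orexin A challenge wells and 100% = SB-334867-A antagonist wells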
Target sequence (O43613 whole entry, looked up): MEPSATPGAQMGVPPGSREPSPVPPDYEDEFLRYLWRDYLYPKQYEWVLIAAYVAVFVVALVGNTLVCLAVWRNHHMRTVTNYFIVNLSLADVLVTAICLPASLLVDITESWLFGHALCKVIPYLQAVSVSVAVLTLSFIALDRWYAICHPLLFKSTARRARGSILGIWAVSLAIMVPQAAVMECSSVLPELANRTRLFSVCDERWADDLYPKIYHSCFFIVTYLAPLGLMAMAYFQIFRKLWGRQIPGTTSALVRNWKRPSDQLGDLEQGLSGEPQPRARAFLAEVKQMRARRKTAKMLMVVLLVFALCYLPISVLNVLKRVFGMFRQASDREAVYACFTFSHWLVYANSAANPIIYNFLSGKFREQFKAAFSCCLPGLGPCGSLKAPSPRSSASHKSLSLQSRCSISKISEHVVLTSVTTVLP
CHO parental Ca – counter-screen: ATP calcium response change in parental CHO cells | parental CHO-K1, ATP-induced calcium, Fluo-8 fluorescence | inhibition, % at 5.6 µM | hit rate 0.63% among 330,000 | AID 463079;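 active = inhibition above that plate's mean sample inhibition plus 3 SD, cut at about 26% in these data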;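 also: 0% = ATP-challenged DMSO wells and 100% = DMSO wells without ATP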
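Test system: untransfected parental CHO cell line. Compound: one dose, 5.6 µM nominal. Detection: intracellular calcium via Fluo-8 no-wash fluorescent dye. Measure: % inhibition. Benchmarks: ATP-challenged DMSO wells low, unchallenged DMSO wells high.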
OX1R antag-2 – blocks the human orexin 1 receptor | hit rate 1.8% among 330,000 | OX1R-expressing cells, FRET antagonist read-out | O43613 | inhibition, % at 6.6 µM; in the data active = inhibition mostly above about 38%, no sharp cut-off; inactive = mostly below about 40%;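 also: 0% = agonist challenge alone and 100% = reference antagonist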
CHO-K1 Ca PAM – nonselective activator or artifact in parental CHO-K1 calcium assay; AID 602247; activation, % at 3 µM; ATP EC20, Fluo-8 calcium fluorescence; 0% at ATP EC20, 100% at ATP max; hit rate 0.02% among 360,000;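 active = activation above the run cutoff, the mean activation of all test compounds plus 3 SD, cut at about 40% in these data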;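 also: peak over basal fluorescence ratio in a 140 s read after ATP addition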
M1 ag parental – counter-screen for M1 agonists: effect in parental CHO-K1 cells; Fluo-8 calcium fluorescence; scaled to maximal ATP response, vehicle zero; activation, % at 3 µM; hit rate 0.48% among 360,000; in the data active = activation above about 15%;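 also: untransfected CHO-K1 host cells lacking M1 receptor as counterscreen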
Active calls of the source: *; · = not tested or not shown. Most compounds without a hit are left out; they make up all but 2.9% or so of the library.

SMILES	CHO-K1 Ca antag	OX1R antag-1	CHO parental Ca	OX1R antag-2	CHO-K1 Ca PAM	M1 ag parental
CCN(CC)CCNc1ncnc2c1[nH]c1ccc(OC)cc12	·	-11	-4	15	·	·
COc1ccc(C(C)NC(=O)c2cccc([N+](=O)[O-])c2)cc1OC (stereo not drawn)	7	-23	-7	23	4	0
O=[N+]([O-])c1cncc([N+](=O)[O-])c1Nc1cccc(O)c1	-3	4	-6	56*	3	0
COc1ccc(OC)c(CNn2c(-c3ccccc3F)nc3ccccc3c2=O)c1	3	-33	-19	32	20	10
COc1cccc(/C=C2/SC(=S)N(CC(=O)NNC(=O)c3ccccc3O)C2=O)c1	-15	-3	-11	48*	8	1
COc1ccc(S(=O)(=O)NCCc2ccc(F)cc2)cc1	-5	-13	1	12	8	0
Clc1ccc(-c2cn3c(n2)-c2ccccc2C3)cc1Cl	0	-9	-21	51*	12	4
CCOC(=O)Cc1csc(-n2sc3ccccc3c2=O)n1	-2	18	32*	16	11	2
N#C/C(=C\c1ccc(OCCN2CCOCC2)cc1)C(=O)Nc1ccc(S(N)(=O)=O)cc1	-6	1	-7	21	11	0
Cc1nn(-c2ccccc2)nc1C(=O)Nc1nnc(C(F)(F)F)s1	-7	0	-3	41*	8	8
Cc1ccc(C)c(OCCC(=O)OCC(=O)N2CCN(S(=O)(=O)c3ccc(Cl)cc3)CC2)c1	-9	-8	-5	9	6	6
c1ccc2c(c1)CCN(c1ncnc3c1[nH]c1ccccc13)C2	22	80*	66*	80*	3	11
COc1ccc(F)cc1S(=O)(=O)NCc1cc(=O)n(C)c(=O)n1C	-21	-10	-4	7	9	1
Cc1occc1C(=O)N=Nc1c(O)n(C)c2ccccc12	-17	-17	-9	37	27	0
O=c1c(O)c(-c2cccs2)oc2ccc(Cl)cc12	21	92*	71*	22	-11	77*
CN(C)c1ccc(/C=C/c2nc3ccccc3c(=O)n2CCO)cc1	4	3	7	52*	-23	14
c1ccc(CCCNc2ncnc3nc[nH]c23)cc1	-2	-1	3	21	16	8
Cc1ccc(S(=O)(=O)N2CCOCC2)cc1C(=O)NCc1cccs1	25*	-20	4	23	-19	2
CCN(C(=O)CN1C(=O)c2ccc([N+](=O)[O-])cc2C1=O)C1CCCCC1	-3	-12	-4	56*	-1	0
COc1ccc(S(=O)(=O)Nc2ccccc2C(F)(F)F)cc1	-22	-30	-12	9	19	0
CCOC(=O)C1=NN(C(C)=O)C2C(=O)N(CC)C(=O)C12 (stereo not drawn)	-9	-10	3	9	16	0
Cc1ccc([N+](=O)[O-])cc1NC(=O)CN(C)CCOc1ccccc1	-6	-8	-18	3	1	5
O=C(O)c1cnc(-c2ccccc2)nc1-c1ccccc1	2	3	-9	62*	14	0
CC(C)(C)NS(=O)(=O)c1cc(C(=O)Nc2sccc2C#N)ccc1Cl	2	-15	-6	16	3	23*
COCCCn1c(=NC(=O)c2ccccc2)c(C#N)cc2c(=O)n3cccc(C)c3nc21	-6	2	10	55*	9	0
SMILES	CHO-K1 Ca antag	OX1R antag-1	CHO parental Ca	OX1R antag-2	CHO-K1 Ca PAM	M1 ag parental
O=C(N/N=C/c1ccccc1[N+](=O)[O-])c1cccs1	-7	-6	-8	32	4	0
COc1ccc(OC)c(S(=O)(=O)N2CCN(c3c(C)cccc3C)CC2)c1	-4	-29	26*	13	16	1
Cc1ccc(C(=O)OCC(=O)NNC(=O)c2ccc([N+](=O)[O-])cc2)o1	3	-10	-11	41*	1	2
O=C(CC[C@H]1O[C@@H](n2cnc3c(NC(=O)c4ccccc4)ncnc32)[C@H](O)[C@@H]1O)NCc1ccco1	2	·	·	·	5	2
O=C(Nc1nnc([C@@H]2C[C@H](O)[C@@H](CO)O2)s1)c1ccc(Oc2ccccc2)cc1	-2	·	·	·	-5	0
O=Nc1c(O)n(Cc2ccc(Cl)cc2Cl)c2ccccc12	-5	24	87*	16	-5	-1
CCN(C(=O)CSc1nc2ccc(OC)cc2[nH]1)c1c(N)n(Cc2ccccc2)c(=O)[nH]c1=O	-9	-10	-8	23	-2	0
O=C(O)c1ccc(C(=O)c2cc([N+](=O)[O-])cc([N+](=O)[O-])c2)cc1	0	·	·	·	5	2
COc1ccccc1NC(=O)COC(=O)c1cc(C)nc2ccccc12	-15	20	-24	43*	-11	4
O=C1c2ccccc2S(=O)(=O)c2cc(C(=O)N3CCN(C(=O)c4ccccc4)CC3)ccc21	-4	-12	-5	39	-8	0
CN(C)/C=N/c1nc2nccc(-c3ccc(F)cc3)n2n1	-11	-1	-4	16	12	0
C=CCn1c(SCC(=O)Nc2ccccc2C)nc2sc(C)c(C)c2c1=O	11	-23	-16	22	-4	0
CN(C)S(=O)(=O)N1CCC(Oc2cccc(C(=O)NCCC3=CCCCC3)c2)CC1	2	-7	1	37	-3	16*
C[C@H](CO)N1C[C@H](C)[C@@H](CN(C)C(=O)NC2CCCCC2)Oc2c(NS(=O)(=O)c3cn(C)cn3)cccc2C1=O	-1	-10	-17	6	0	0
NC(=O)c1ccccc1NC(=O)c1ccccc1Cl	8	-16	-10	5	-22	0
O=[N+]([O-])c1ccc(N2CCN(C(=S)NC3CCCCC3)CC2)cc1	9	49*	33*	64	4	9
O=C(NCc1nnc(SCC(=O)N2CCCCC2)o1)c1c(F)cccc1Cl	-17	-24	-8	10	18	1
O=C(/C=C/c1ccccc1[N+](=O)[O-])NCc1cccnc1	-6	-12	-4	61*	15	1
COCCCNC(=S)N1CCN(c2nc(-c3ccc(Cl)cc3)cs2)CC1	20	·	·	·	-12	9
Fc1ccc(-n2ncc3c(SCc4cccnc4)ncnc32)cc1	-14	0	-7	3	5	2
O=C(CSc1ccccc1)NC1=NCCS1	-6	-17	0	11	13	1
COc1ccc(N/C=C2\CCc3ccccc3C2=O)cc1	-9	-34	3	39*	10	2
Cc1oc2c(c1C(=O)c1ccc(Cl)cc1)C(=O)C(=O)c1ccccc1-2	-1	·	·	·	5	3
Cc1occc1-c1nnc(SCC(=O)c2c(N)n(C3CC3)c(=O)[nH]c2=O)n1C	-6	10	-1	12	-2	0
COc1cccc(CC2(CO)CCCN(C/C=C/c3ccccc3OC)C2)c1 (stereo not drawn)	0	-3	-16	37	3	5
N#CC1=C(N)NC(SCc2ccccc2)=C(C#N)C12CCCC2	-3	1	-11	27	3	0
